Measured values: ChEMBL document CHEMBL3244118, “3-(3-Substituted prop-1-enyl)cephalosporins” (1977)

Key:
Type in all cases: functional
[1] = tested on: Staphylococcus aureus; test: Antibacterial activity against Staphylococcus aureus Smith infected in sc dosed mouse assessed as survival of host administered 1 hr and 5 hrs post challenge measured 72 hrs post challenge
In short: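 Mice infected ip with about 2×10^3 S. aureus Smith organisms per mouse, culture diluted in 4% hog gastric mucin for uniformly lethal infection. Twofold dilutions given sc in equally divided portions at 1 and 5 h postinfection, four groups of ten mice. Survivors observed for 72 h. PD50 (total mg/kg protecting 50%) calculated by probit analysis.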

[2] = tested on: Streptococcus pyogenes; test: Antibacterial activity against Streptococcus pyogenes ATCC 8668 by agar inclusion method
In short: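 MIC by agar inclusion, twofold dilutions in brain heart infusion medium at pH 7.4, reported in […].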

[3] = tested on: Staphylococcus aureus; test: Antibacterial activity against penicillin G-resistant Staphylococcus aureus ATCC 14154 by agar inclusion method
In short: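 MIC by agar inclusion in brain heart infusion medium, pH 7.4, using twofold dilutions. Strain ATCC 14154 is penicillin G resistant. Values reported in […].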

CC(=O)OC/C=C/C1=C(C(=O)[O-])N2C(=O)[C@@H](NC(=O)Cc3cccs3)[C@H]2SC1.[Na+]
PD50 [1]: 1.85 µmol/kg
MIC [2]: < 2 µM
MIC [3]: 560 µM

Cn1nnnc1SCC1=C(C(=O)[O-])N2C(=O)[C@@H](NC(=O)Cc3cccs3)[C@H]2SC1.[Na+]
PD50 [1]: 1.69 µmol/kg
MIC [2]: 13 µM
MIC [3]: 100 µM

Cn1nnnc1SC/C=C/C1=C(C(=O)[O-])N2C(=O)[C@@H](NC(=O)Cc3cccs3)[C@H]2SC1.[Na+]
PD50 [1]: 0.3 µmol/kg
MIC [2]: 1.6 µM
MIC [3]: 200 µM

CC(=O)OCC1=C(C(=O)[O-])N2C(=O)[C@@H](NC(=O)Cc3cccs3)[C@H]2SC1.[Na+] [CEPHALOTHIN SODIUM]
PD50 [1]: 3.54 µmol/kg
MIC [2]: 74 µM
MIC [3]: 480 µM
